Assay results taken from ChEMBL document CHEMBL3102843, “Synthesis and antifungal activity of substituted 2,4,6-pyrimidinetrione carbaldehyde hydrazones” (Bioorg Med Chem, 2014).
Values after ≈ are worked out from the molar mass of the structure shown. Active and inactive are the calls of the source. How the calls were made is not given here.

What was measured:
Candida albicans = assay: Antifungal activity against Candida albicans ATCC 10231 after 48 to 72 hrs by broth microdilution method; format: functional
Summary of the method: (§1)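 Broth microdilution per NCCLS. Organisms were subcultured on Sabouraud agar. Inoculum was 5–7 colonies from YM agar in sterile water, adjusted to 0.5 McFarland at 530 nm (1–5×10⁶ cells/mL stock), held 30 min at RT, then diluted 1:50 in HEPES-buffered RPMI 1640. DMSO stocks were twofold-diluted, with final DMSO ≤1%. Plates ran 48–72 h at 35 °C, humid. MIC is the lowest concentration giving ≥80% growth reduction vs drug-free wells, scored visually. Fluconazole or amphotericin B ran as drug control.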

Nakaseomyces glabratus = assay: Antifungal activity against Candida glabrata ATCC 48435 after 48 to 72 hrs by broth microdilution method; format: functional; summary of the method: as §1

Compound	MIC80 (Candida albicans)	MIC80 (Nakaseomyces glabratus)
COc1ccc(/C(=N\CCCCCC(=O)O)C2C(=O)NC(=O)NC2=O)cc1	inactive	inactive
C/C(=N\c1ccccc1)C1C(=O)NC(=O)NC1=O	inactive	inactive
COC(=O)N/N=C/C1C(=O)NC(=O)NC1=O	inactive	inactive
O=C1NC(=O)C(/C=N/Nc2ccccc2)C(=O)N1	4 µg/mL (≈ 16.2 µM)	2 µg/mL (≈ 8.12 µM)
CN1C(=O)C(/C=N/c2nnc[nH]2)C(=O)N(C)C1=O	inactive	inactive
C/C(=N\N)C1C(=O)N(C)C(=O)N(C)C1=O	inactive	inactive
C/C(=N\Nc1ccc([N+](=O)[O-])cc1[N+](=O)[O-])C1C(=O)N(C)C(=O)N(C)C1=O	inactive	inactive
COC(=O)N/N=C(\C)C1C(=O)NC(=O)NC1=O	inactive	inactive
O=C1NC(=O)C(=Cc2ccoc2)C(=O)N1	inactive	inactive
COc1ccc(C=C2C(=O)N(C)C(=O)N(C)C2=O)c(OC)c1OC	inactive	inactive
O=C1NC(=O)C(/C(=N/Nc2ccc([N+](=O)[O-])cc2[N+](=O)[O-])c2ccccc2)C(=O)N1	inactive	inactive
CN1C(=O)C(/C=N/c2ccccn2)C(=O)N(C)C1=O	inactive	inactive
CN1C(=O)C(/C=N/c2ccc(O)cc2)C(=O)N(C)C1=O	inactive	inactive
O=C1NC(=O)C(=Cc2ccccc2O)C(=O)N1	inactive	8 µg/mL (≈ 34.5 µM)
O=C1NC(=O)C(/C=N/C2N=NN=N2)C(=O)N1	inactive	inactive
O=C1NC(=O)C(/C=N/c2ccccc2)C(=O)N1	inactive	inactive
COC(=O)N/N=C(\c1ccc([N+](=O)[O-])cc1)C1C(=O)NC(=O)NC1=O	inactive	inactive
C/C(=N\NS(=O)(=O)c1ccccc1)C1C(=O)NC(=O)NC1=O	inactive	inactive
O=C1NC(=O)N(c2ccccc2)C(=O)C1/C(=N/Nc1ccc([N+](=O)[O-])cc1[N+](=O)[O-])c1ccccc1 (centres undefined)	inactive	inactive
C/C(=N\NC(=O)c1ccccc1)C1C(=O)N(C)C(=O)N(C)C1=O	inactive	inactive
CN1C(=O)C(/C(=N/Nc2ccc([N+](=O)[O-])cc2[N+](=O)[O-])c2ccc(O)cc2)C(=O)N(C)C1=O	inactive	inactive
COc1ccc(/N=C(\C)C2C(=O)N(C)C(=O)N(C)C2=O)cc1	inactive	inactive
O=C1NC(=O)C(/C=N/Nc2ccc([N+](=O)[O-])cc2[N+](=O)[O-])C(=O)N1	inactive	125 µg/mL (≈ 372 µM)
CCCCN1C(=O)NC(=O)C(/C(=N/Nc2ccc([N+](=O)[O-])cc2[N+](=O)[O-])c2ccccc2)C1=O (centres undefined)	inactive	inactive
CN1C(=O)C(/C=N/c2ccccc2)C(=O)N(C)C1=O	inactive	inactive
O=C1NC(=O)C(/C=N/c2nnc[nH]2)C(=O)N1	inactive	inactive
COc1ccc(C=C2C(=O)N(C)C(=O)N(C)C2=O)cc1	inactive	inactive
